Assays:
MA104 cells = assay: Cytotoxicity by microscopical cell morphology evaluation; type: cell-based; conditions: mean of three independent experiments
Procedure, shortened: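 Toxicity to MA104 cells was scored by microscopic assessment of cell morphology. Cells were grown in 199 medium with 10% fetal bovine serum and antibiotics at 37 °C in humidified 5% CO2. Test compound was dissolved in 1% DMSO in 199 medium and filtered at 0.22 μm. CC50 was estimated by linear regression of concentration–effect curves, as the mean of three independent experiments.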

[1] = test system: human rotavirus (Wa-1 strain); assay: Antirotavirus activity by cytopathic effect; type: cell-based; conditions: for IC50: human rotavirus, NA = no antiviral activity; for antiviral (antirotavirus) activity in words: non-cytotoxic concentrations
Procedure, shortened: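 MA104 cells grown in 199 medium with 10% fetal bovine serum, penicillin G, streptomycin and amphotericin B at 37 °C, 5% CO2, were infected with human rotavirus Wa-1, which had been propagated in MA104 cells with trypsin (5 μg/ml) and titred as TCID50/ml. Test compound was dissolved in 1% DMSO in 199 medium and filter-sterilised. Read-out was cytopathic-effect inhibition. IC50 came from linear regression of concentration–effect curves, as the mean of three independent experiments.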

Row | Compound | CC50 (MA104 cells; flavonols (Table 1)) | IC50 ([1]; flavonols (Table 1)) | antiviral (antirotavirus) activity in words [1] | CC50 (MA104 cells; flavones (Table 2)) | IC50 ([1]; flavones (Table 2))
1 | O=c1c(O)c(-c2ccccc2OCc2ccccc2)oc2ccccc12 [compound 19] | 45.3 µM | 7.55 µM | considerable antirotavirus action |  | 
2 | COc1ccc(-c2oc3ccc(OC)cc3c(=O)c2O)cc1 [compound 32] | 105 µM | 17.4 µM |  |  | 
3 | COc1ccc(-c2cc(=O)c3c(OC)c(OC)c(OC)c(OC)c3o2)cc1 [compound 49] |  |  |  | 168 µM | 28.2 µM
4 | COc1ccc2oc(-c3ccccc3)c(O)c(=O)c2c1 [compound 29] | 29.1 µM |  |  |  | 
5 | COc1ccc(-c2oc3ccccc3c(=O)c2O)c(OC)c1 [compound 9] | 52.3 µM | 26.2 µM |  |  | 
6 | O=c1c(OS(=O)(=O)O)c(-c2ccc(O)c(O)c2)oc2cc(O)cc(O)c12 [compound 47] |  |  | conferred an antiviral activity | 40.9 µM | 10.2 µM
7 | COc1ccc(-c2oc3ccccc3c(=O)c2O)cc1OC [compound 10] | 52.3 µM | 13.1 µM |  |  | 
8 | O=c1c(O)c(-c2ccc(O)cc2)oc2ccccc12 [compound 3] | 61.4 µM |  | did not grant antiviral activity |  | 
9 | quercetrin [compound 46] |  |  | did not provide antiviral activity | 27.2 µM | 
10 | COc1ccc(-c2oc3c(OC)c(OC)c(OC)c(OC)c3c(=O)c2OC)cc1OC [compound 57] |  |  | weak antirotavirus activity | 36.1 µM | 18 µM
11 | CCOc1cccc(-c2oc3ccccc3c(=O)c2O)c1 [compound 14] | 111 µM |  |  |  | 
12 | O=c1c(O)c(-c2ccc(O)c(O)c2)oc2cc(O)cc(O)c12 [compound 28] | 103 µM |  | antiviral activity was not observed |  | 
13 | CCOc1ccc2c(=O)c(O)c(-c3ccccc3)oc2c1 [compound 35] | 111 µM |  |  |  | 
14 | COc1ccc(-c2oc3cc(OC)ccc3c(=O)c2O)c(OC)c1 [compound 34] | 47.4 µM | 11.8 µM |  |  | 
15 | O=c1c(O)c(-c2ccccc2O)oc2ccccc12 [compound 1] | 61.4 µM |  | did not grant antiviral activity |  | 
16 | CCOc1ccccc1-c1oc2ccccc2c(=O)c1O [compound 15] | 111 µM |  |  |  | 
17 | COc1ccc2c(=O)c(O)c(-c3ccccc3)oc2c1 [compound 30] | 29.1 µM |  |  |  | 
18 | COc1ccc(-c2oc3ccccc3c(=O)c2O)c(OC)c1OC [compound 12] | 23.8 µM | 6.09 µM |  |  | 
19 | COc1ccc(-c2cc(=O)c3cc(OCc4ccccc4)ccc3o2)cc1 [compound 48] |  |  | antiviral activity was not shown | 21.8 µM | 
20 | CCCCOc1ccc(-c2oc3ccccc3c(=O)c2O)c(OCCCC)c1 [compound 26] | 40.8 µM | 10.2 µM |  |  | 
21 | CCCCOc1ccccc1-c1oc2ccccc2c(=O)c1O [compound 23] | 302 µM | 75.4 µM |  |  | 
22 | CCOc1cccc(-c2oc3cc(OCC)ccc3c(=O)c2O)c1 [compound 37] | 47.8 µM | 7.97 µM | antiviral activity was detected |  | 
23 | COc1c(OC)c(O)c2c(=O)cc(-c3ccc(O)cc3)oc2c1OC [compound 40] |  |  |  | 22.7 µM | 7.56 µM
24 | CCOc1ccc(-c2oc3ccccc3c(=O)c2O)cc1OCC [compound 18] | 47.8 µM | 7.97 µM | promising antiviral activity |  | 
25 | COc1ccc(-c2oc3cccc(OC)c3c(=O)c2O)cc1 [compound 31] | 26.2 µM | 4.69 µM |  |  | 
26 | O=c1c(O)c(-c2ccccc2)oc2cc(O)ccc12 [compound 27] | 61.4 µM | 15.7 µM |  |  | 
27 | COc1c(-c2ccc(O)c(O)c2)oc2cc(O)cc(O)c2c1=O [compound 43] |  |  | conferred an antiviral activity | 49.3 µM | 12.3 µM

Row | Compound | CC50 (MA104 cells; flavonols (Table 1)) | IC50 ([1]; flavonols (Table 1)) | antiviral (antirotavirus) activity in words [1] | CC50 (MA104 cells; flavones (Table 2)) | IC50 ([1]; flavones (Table 2))
28 | CCCCOc1ccc(-c2oc3ccccc3c(=O)c2O)cc1OCCCC [compound 25] | 40.8 µM | 6.8 µM | higher activity |  | 
29 | CCCCOc1ccc2c(=O)c(O)c(-c3ccccc3)oc2c1 [compound 38] | 50.3 µM | 8.38 µM | Antiviral activity was provided |  | 
30 | O=c1c(O)c(-c2ccc(OCc3ccccc3)cc2)oc2cc(OCc3ccccc3)ccc12 [compound 39] | 69.3 µM | 17.3 µM | Antiviral activity was provided |  | 
31 | COc1ccc(-c2oc3c(OC)c(OC)c(OC)c(O)c3c(=O)c2OC)cc1O [compound 60] |  |  |  | 77.2 µM | 77.2 µM
32 | O=c1c(O)c(-c2ccc(OCc3ccccc3)cc2)oc2ccccc12 [compound 13] | 22.7 µM | 3.78 µM | considerable antirotavirus action |  | 
33 | COc1ccc(-c2cc(=O)c3c(O)c(OC)c(OC)c(OC)c3o2)cc1 [compound 51] |  |  |  | 43.6 µM | 7.26 µM
34 | COc1ccc(-c2cc(=O)c3c(OC)c(OC)c(OC)cc3o2)cc1OC [compound 54] |  |  |  | 41.9 µM | 6.98 µM
35 | COc1ccc(-c2cc(=O)c3c(O)c(OC)c(OC)cc3o2)cc1 [compound 52] |  |  |  | 23.8 µM | 15.6 µM
36 | COc1ccc(-c2oc3ccccc3c(=O)c2O)cc1 [compound 7] | 29.1 µM |  | antiviral action was not observed |  | 
37 | C[C@@H]1O[C@@H](Oc2c(-c3ccc(O)c(O)c3)oc3cc(O)cc(O)c3c2=O)[C@H](O)[C@H](O)[C@H]1O [compound 44] |  |  | did not provide antiviral activity | 69.6 µM | 
38 | COc1ccccc1-c1oc2ccccc2c(=O)c1O [compound 8] | 44.7 µM |  | antiviral action was not observed |  | 
39 | COc1cc(-c2oc3ccccc3c(=O)c2O)cc(OC)c1OC [compound 11] | 47.5 µM | 11.9 µM |  |  | 
40 | CCOc1ccc(-c2oc3cc(OCC)ccc3c(=O)c2O)cc1 [compound 36] | 47.8 µM | 12 µM | antiviral activity was detected |  | 
41 | O=c1c(O)c(-c2cc(O)c(O)c(O)c2)oc2ccccc12 [compound 6] | 27.2 µM | 18.2 µM |  |  | 
42 | CCCCOc1ccc(-c2oc3ccccc3c(=O)c2O)cc1 [compound 24] | 201 µM | 40.6 µM |  |  | 
43 | CCOc1ccc(-c2oc3ccccc3c(=O)c2O)c(OCC)c1 [compound 16] | 47.8 µM |  |  |  | 
44 | COc1ccc(-c2cc(=O)c3c(OC)c(OC)c(OC)c(OC)c3o2)cc1OC [compound 55] |  |  | antiviral effect was not shown | 38.8 µM | 
45 | CCOc1ccc(OCC)c(-c2oc3ccccc3c(=O)c2O)c1 [compound 17] | 23.9 µM | 12 µM |  |  | 
46 | O=c1c(O)c(-c2cccc(O)c2)oc2ccccc12 [compound 2] | 61.4 µM | 27.5 µM |  |  | 
47 | O=c1c(O)c(-c2cc(O)ccc2O)oc2ccccc12 [compound 5] | 57.7 µM |  | did not grant antiviral activity |  | 
48 | O=c1c(O)c(-c2ccc(O)c(O)c2)oc2ccccc12 [compound 4] | 57.7 µM | 14.4 µM |  |  | 
49 | CCc1ccc(-c2oc3ccccc3c(=O)c2O)cc1 [compound 21] | 14.7 µM | 3.64 µM | Antiviral activity was provided |  | 
50 | COc1ccc(-c2cc(=O)c3c(O)cc(OC)cc3o2)cc1 [compound 50] |  |  |  | 52.4 µM | 13.1 µM
51 | COc1cc(-c2oc3c(OC)c(OC)cc(O)c3c(=O)c2OC)ccc1O [compound 59] |  |  |  | 41.7 µM | 6.95 µM
52 | COc1ccc(-c2oc3cc(OC)ccc3c(=O)c2O)cc1 [compound 33] | 26.2 µM | 6.37 µM |  |  | 
53 | CCCCOc1cccc(-c2oc3ccccc3c(=O)c2O)c1 [compound 22] | 25.1 µM | 6.12 µM |  |  | 

— publication PMC7126014 (Fitoterapia, 2010)
